Laboratory results from ChEMBL document CHEMBL1165950, “Design and synthesis of new potent anticancer pyrazoles with high FLT3 kinase inhibitory selectivity” (Bioorg Med Chem, 2010).

What was measured:
Type in all cases: functional
MDA-MB-468 = test: Growth inhibition of human MDA-MB-468 cells after 48 hrs by sulforhodamine B assay; settings: MDA-MB-468, 48 h
Outline: (§1)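 NCI 60-cell screen, five-dose mode. Cells grown in RPMI 1640 with 5% FBS and 2 mM L-glutamine and plated at 5000-40,000 cells/well according to doubling time. After 24 h preincubation, a Tz plate was TCA-fixed. Five concentrations (10-fold or 1/2 log dilutions) were applied for 48 h at 37 °C. SRB staining read at 515 nm. IC50 taken from [(Ti-Tz)/(C-Tz)]×100 = 50.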

HL-60(TB) = test: Cytotoxicity against human HL-60(TB) cells assessed as cell growth at 100 nM after 48 hrs by sulforhodamine B assay; settings: HL-60, 48 h, read-out: Activity
Outline: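 NCI 60-cell panel. Cells are grown in RPMI 1640 with 5% FBS and 2 mM L-glutamine, seeded at 5000–40,000 cells/well according to doubling time, and preincubated 24 h. Time-zero plates are TCA-fixed. Compound from DMSO stock is given at five 10-fold or 1/2-log concentrations for 48 h at 37 °C, 5% CO2. Suspension cells are fixed with 80% TCA (final 16%) and SRB-stained, with absorbance at 515 nm. Percent growth is derived from Tz, control and test readings.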

SF-268 [1] = test: Growth inhibition of human SF268 cells after 48 hrs by sulforhodamine B assay; settings: SF-268, 48 h; outline: as §1
EKVX [2] = test: Growth inhibition of human EKVX cells after 48 hrs by sulforhodamine B assay
Outline: (§2)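 NCI five-dose SRB assay in RPMI 1640 with 5% FBS and 2 mM L-glutamine. Cells were preincubated 24 h, then exposed 48 h at 37 °C to five concentrations (10-fold or half-log serial dilutions from DMSO stocks). TCA fixation, SRB staining, and absorbance at 515 nm followed. IC50 was taken where [(Ti−Tz)/(C−Tz)]×100 = 50, with Tz as time-zero cell density.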

SF-268 [3] = test: Cytotoxicity against human SF268 cells assessed as cell growth at 10 uM after 48 hrs by sulforhodamine B assay; settings: SF-268, 48 h, read-out: Activity
T47D = test: Cytotoxicity against human T47D cells assessed as cell growth at 10 uM; settings: read-out: Activity
Outline: (§3)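 NCI-60 screen: cells grown in RPMI 1640 with 5% FBS and 2 mM L-glutamine, plated at 5000–40,000 cells/well according to doubling time, and preincubated 24 h at 37 °C, 5% CO2. The single 10 µM dose (DMSO stock) was added, then incubated 48 h. Cells were TCA-fixed and stained with 0.4% SRB, read at 515 nm, and growth % calculated against time-zero and control plates.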

MDA-MB-231 [4] = test: Cytotoxicity against human MDA-MB-231 cells assessed as cell growth at 10 uM; settings: read-out: Activity; outline: as §3
MDA-MB-231 [5] = test: Cytotoxicity against human MDA-MB-231 cells assessed as cell growth at 0.001 uM after 48 hrs by sulforhodamine B assay; settings: MDA-MB-231, 48 h, read-out: Activity
SNB-75 = test: Cytotoxicity against human SNB75 cells assessed as cell growth at 1 uM after 48 hrs by sulforhodamine B assay; settings: SNB-75, 48 h, read-out: Activity
NCI-H460 [6] = test: Cytotoxicity against human NCI-H460 cells assessed as cell growth at 0.001 uM after 48 hrs by sulforhodamine B assay; settings: NCI-H460, 48 h, read-out: Activity
NCI-H226 = test: Cytotoxicity against human NCI-H226 cells assessed as cell growth at 10 uM; settings: read-out: Activity; outline: as §3
HOP-62 = test: Cytotoxicity against human HOP62 cells assessed as cell growth at 0.001 uM after 48 hrs by sulforhodamine B assay; settings: HOP-62, 48 h, read-out: Activity
SF-295 = test: Cytotoxicity against human SF295 cells assessed as cell growth at 0.001 uM after 48 hrs by sulforhodamine B assay; settings: SF-295, 48 h, read-out: Activity
NCI-H522 = test: Cytotoxicity against human NCI-H522 cells assessed as cell growth at 10 uM; settings: read-out: Activity; outline: as §3
786-0 = test: Growth inhibition of human 786-0 cells after 48 hrs by sulforhodamine B assay; settings: 786-0, 48 h; outline: as §2
TK-10 = test: Cytotoxicity against human TK10 cells assessed as cell growth at 100 nM after 48 hrs by sulforhodamine B assay; settings: TK-10, 48 h, read-out: Activity
EKVX [7] = test: Cytotoxicity against human EKVX cells assessed as cell growth at 0.01 uM after 48 hrs by sulforhodamine B assay; settings: read-out: Activity
OVCAR-8 = test: Cytotoxicity against human OVCAR8 cells assessed as cell growth at 10 uM after 48 hrs by sulforhodamine B assay; settings: OVCAR-8, 48 h, read-out: Activity
HOP-92 = test: Cytotoxicity against human HOP92 cells assessed as cell growth at 0.001 uM after 48 hrs by sulforhodamine B assay; settings: HOP-92, 48 h, read-out: Activity
NCI-H460 [8] = test: Growth inhibition of human NCI-H460 cells after 48 hrs by sulforhodamine B assay; settings: NCI-H460, 48 h; outline: as §1
M14 = test: Cytotoxicity against human M14 cells assessed as cell growth at 10 uM after 48 hrs by sulforhodamine B assay; settings: M14, 48 h, read-out: Activity
SNB-19 = test: Cytotoxicity against human SNB19 cells assessed as cell growth at 10 uM; settings: read-out: Activity; outline: as §3
UACC-62 = test: Cytotoxicity against human UACC62 cells assessed as cell growth at 100 nM after 48 hrs by sulforhodamine B assay; settings: UACC-62, 48 h, read-out: Activity
OVCAR-3 = test: Cytotoxicity against human OVCAR-3 cells assessed as cell growth at 10 uM after 48 hrs by sulforhodamine B assay; settings: OVCAR-3, 48 h, read-out: Activity
CAKI-1 = test: Cytotoxicity against human Caki1 cells assessed as cell growth at 100 nM after 48 hrs by sulforhodamine B assay; settings: CAKI-1, 48 h, read-out: Activity
Malme-3M = test: Cytotoxicity against human MALME-3M cells assessed as cell growth at 1 uM after 48 hrs by sulforhodamine B assay; settings: read-out: Activity
CCRF-CEM = test: Cytotoxicity against human CCRF-CEM cells assessed as cell growth at 0.001 uM after 48 hrs by sulforhodamine B assay; settings: read-out: Activity
Outline: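 NCI-60 five-dose screen. Cells were grown in RPMI 1640 with 5% FBS and 2 mM L-glutamine, plated at 5000–40,000 cells/well and preincubated for 24 h. Time-zero plates were TCA-fixed. DMSO-solubilized drug was added at five concentrations (10-fold or ½-log serial dilutions) for 48 h at 37 °C, 5% CO2. Cells were TCA-fixed, stained with 0.4% SRB and read at 515 nm. Percent growth used time-zero, control and test absorbances.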

[9] = read-out: LC50 (the source's name)

Cc1cc(O)cc(-c2nn(CC#N)cc2-c2ccnc(-c3ccc(Oc4ccccc4)cc3)c2)c1
GI50 (MDA-MB-468): 1.79 µM | LC50 (concentration giving 50% net cell kill) (MDA-MB-468): 8.28 µM | TGI (MDA-MB-468): 3.85 µM | growth at 0.1 µM (HL-60(TB)): 92% | GI50 (SF-268 [1]): 3.96 µM | TGI (SF-268 [1]): 15.5 µM | CC50 (SF-268 [1]; [9]): 41.4 µM | GI50 (EKVX [2]): 2.16 µM | TGI (EKVX [2]): 8.95 µM | CC50 (EKVX [2]; [9]): > 100 µM | growth at 10 µM (SF-268 [3]): -95% | growth at 10 µM (T47D): 14.2% | growth at 10 µM (MDA-MB-231 [4]): 46.7% | growth at 0.001 µM (MDA-MB-231 [5]): 96% | growth at 1 µM (SNB-75): 30% | growth at 0.001 µM (NCI-H460 [6]): 100% | growth at 10 µM (NCI-H226): 70.3% | growth at 0.001 µM (HOP-62): 93% | growth at 0.001 µM (SF-295): 99% | growth at 10 µM (NCI-H522): 36% | GI50 (786-0): 2.14 µM | TGI (786-0): 5.38 µM | CC50 (786-0; [9]): 18.9 µM | growth at 0.1 µM (TK-10): 102% | growth at 0.01 µM (EKVX [7]): 94% | growth at 10 µM (OVCAR-8): -88% | growth at 0.001 µM (HOP-92): 74% | GI50 (NCI-H460 [8]): 1.87 µM | TGI (NCI-H460 [8]): 3.58 µM | CC50 (NCI-H460 [8]; [9]): 6.85 µM | growth at 10 µM (M14): -94% | growth at 10 µM (SNB-19): 72.8% | growth at 0.1 µM (UACC-62): 84% | growth at 10 µM (OVCAR-3): -100% | growth at 0.1 µM (CAKI-1): 75% | growth at 1 µM (Malme-3M): -75% | growth at 0.001 µM (CCRF-CEM): 96%
